# Experimental data reported in ChEMBL document CHEMBL1629690, “Development of hexadecyloxypropyl tenofovir (CMX157) for treatment of infection caused by wild-type and nucleoside/nucleotide-resistant HIV” (Antimicrob Agents Chemother, 2010).
# How the values were obtained:
# [1] = test system: Human immunodeficiency virus 1; test: Antiviral activity against HIV1 isolate 166 harboring reverse transcriptase L74V mutant gene obtained as site-directed mutant of NL4-3 by phenosense assay relative to wild type; type: functional
# How it was run: (§1)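 Recombinant-virus PhenoSense HIV assay run on a panel of 30 NRTI-resistant HIV-1 mutants and two wild-type viruses. Each virus is tested across increasing drug concentrations to give an inhibition curve and EC50. Fold change is the test recombinant EC50 divided by the EC50 of the drug-sensitive wild-type reference virus.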
# [2] = test system: Human immunodeficiency virus 1; test: Antiviral activity against HIV1 isolate 203 harboring reverse transcriptase M41L/L210W/T215Y/M184V mutant gene by phenosense assay; type: functional, organism-based; settings: Human immunodeficiency virus 1, isolate 203
# How it was run: (§2)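 PhenoSense HIV recombinant virus assay: patient-derived HIV-1 with major NRTI resistance mutations tested against increasing drug concentrations to give inhibition curves. EC50 is the concentration giving 50% inhibition. Fold change is the test recombinant EC50 divided by the EC50 of a drug-sensitive wild-type reference virus. Panel of 30 NRTI-resistant isolates plus two wild-type viruses.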
# [3] = test system: Human immunodeficiency virus 1; test: Antiviral activity against HIV1 isolate 174 harboring reverse transcriptase M184V mutant gene obtained as site-directed mutant of NL4-3 by phenosense assay; type: functional, organism-based; settings: Human immunodeficiency virus 1, isolate 174; how it was run: as §1
# [4] = test system: Human immunodeficiency virus 1; test: Antiviral activity against HIV1 isolate 206 harboring reverse transcriptase D67N/K70R mutant gene by phenosense assay; type: functional, organism-based; settings: Human immunodeficiency virus 1, isolate 206; how it was run: as §2
# [5] = test system: Human immunodeficiency virus 1; test: Antiviral activity against HIV1 isolate 153 harboring reverse transcriptase L74V mutant gene by phenosense assay relative to wild type; type: functional; how it was run: as §1
# [6] = test system: Human immunodeficiency virus 1; test: Antiviral activity against HIV1 isolate 217 harboring reverse transcriptase D67N/K70E/M184V mutant gene by phenosense assay; type: functional, organism-based; settings: Human immunodeficiency virus 1, isolate 217; how it was run: as §2
# [7] = test system: Human immunodeficiency virus 1; test: Antiviral activity against HIV1 isolate 056 expressing wild type reverse transcriptase gene by phenosense assay; type: functional, organism-based; settings: Human immunodeficiency virus 1, isolate 056
# How it was run: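 In the PhenoSense recombinant virus assay, virus was tested against increasing drug concentrations. EC50 came from the inhibition curve and was compared with a drug-sensitive reference virus.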
# [8] = test system: Human immunodeficiency virus 1; test: Antiviral activity against HIV1 isolate 204 harboring reverse transcriptase M41L/L210W/T215Y/M184V mutant gene by phenosense assay; type: functional, organism-based; settings: Human immunodeficiency virus 1, isolate 204; how it was run: as §2
# [9] = test system: Human immunodeficiency virus 1; test: Antiviral activity against HIV1 isolate 217 harboring reverse transcriptase D67N/K70E/M184V mutant gene by phenosense assay relative to wild type; type: functional; how it was run: as §2
# [10] = test system: Human immunodeficiency virus 1; test: Antiviral activity against HIV1 isolate 212 harboring reverse transcriptase L210W/T215Y mutant gene by phenosense assay; type: functional, organism-based; settings: Human immunodeficiency virus 1, isolate 212; how it was run: as §2
# [11] = test system: Human immunodeficiency virus 1; test: Antiviral activity against HIV1 isolate 194 harboring reverse transcriptase M41L/T215Y/M184V mutant gene by phenosense assay relative to wild type; type: functional; how it was run: as §1
# [12] = test system: Human immunodeficiency virus 1; test: Antiviral activity against HIV1 isolate 192 harboring reverse transcriptase M41L/T215Y mutant gene by phenosense assay; type: functional, organism-based; settings: Human immunodeficiency virus 1, isolate 192; how it was run: as §1
# [13] = test system: Human immunodeficiency virus 1; test: Antiviral activity against HIV1 isolate 157 harboring reverse transcriptase L74V/M184V mutant gene by phenosense assay relative to wild type; type: functional; how it was run: as §1
# [14] = test system: Human immunodeficiency virus 1; test: Antiviral activity against HIV1 isolate 174 harboring reverse transcriptase M184V mutant gene obtained as site-directed mutant of NL4-3 by phenosense assay relative to wild type; type: functional; how it was run: as §1
# [15] = test system: Human immunodeficiency virus 1; test: Antiviral activity against HIV1 isolate 206 harboring reverse transcriptase D67N/K70R mutant gene by phenosense assay relative to wild type; type: functional; how it was run: as §2
# [16] = test system: Human immunodeficiency virus 1; test: Antiviral activity against HIV1 isolate 063 harboring reverse transcriptase M41L/D67N/K70R/M184V/L210W/T215Y/K219E mutant gene by phenosense assay relative to wild type; type: functional; how it was run: as §1
# [17] = test system: Human immunodeficiency virus 1; test: Antiviral activity against HIV1 isolate 220 harboring reverse transcriptase K70E/M184V mutant gene by phenosense assay; type: functional, organism-based; settings: Human immunodeficiency virus 1, isolate 220; how it was run: as §2
# [18] = test system: Human immunodeficiency virus 1; test: Antiviral activity against HIV1 isolate 166 harboring reverse transcriptase L74V mutant gene obtained as site-directed mutant of NL4-3 by phenosense assay; type: functional, organism-based; settings: Human immunodeficiency virus 1, isolate 166; how it was run: as §1
# [19] = test system: Human immunodeficiency virus 1; test: Antiviral activity against HIV1 isolate 058 harboring reverse transcriptase M41L/D67N/K70R/L210W/T215F/K219Q mutant gene by phenosense assay; type: functional, organism-based; settings: Human immunodeficiency virus 1, isolate 058; how it was run: as §1
# [20] = test system: Human immunodeficiency virus 1; test: Antiviral activity against HIV1 isolate 201 harboring reverse transcriptase M41L/L210W/T215Y mutant gene by phenosense assay; type: functional, organism-based; settings: Human immunodeficiency virus 1, isolate 201; how it was run: as §1
# [21] = test system: Human immunodeficiency virus 1; test: Antiviral activity against HIV1 isolate 060 harboring reverse transcriptase M41L/D67N/K70R/L210W/T215Y/K219E mutant gene by phenosense assay; type: functional, organism-based; settings: Human immunodeficiency virus 1, isolate 060; how it was run: as §1
# [22] = test system: Human immunodeficiency virus 1; test: Antiviral activity against HIV1 isolate 162 harboring reverse transcriptase A62V/V75I/F77L/Y115F/F116Y/Q151M/M184V mutant gene by phenosense assay relative to wild type; type: functional; how it was run: as §1
# [23] = test system: Human immunodeficiency virus 1; test: Antiviral activity against HIV1 isolate 211 harboring reverse transcriptase D67N/K70R/T215F/K219E/M184V mutant gene by phenosense assay; type: functional, organism-based; settings: Human immunodeficiency virus 1, isolate 211; how it was run: as §2
# [24] = test system: Human immunodeficiency virus 1; test: Antiviral activity against HIV1 isolate 180 harboring reverse transcriptase K65R mutant gene obtained as site-directed mutant of NL4-3 by phenosense assay; type: functional, organism-based; settings: Human immunodeficiency virus 1, isolate 180; how it was run: as §1
# [25] = test system: Human immunodeficiency virus 1; test: Antiviral activity against HIV1 isolate 069 harboring reverse transcriptase D67E/T69SSG/V75M/M184V/L210W/T215Y mutant gene by phenosense assay; type: functional, organism-based; settings: Human immunodeficiency virus 1, isolate 069; how it was run: as §1
# [26] = test system: Human immunodeficiency virus 1; test: Antiviral activity against HIV1 isolate 194 harboring reverse transcriptase M41L/T215Y/M184V mutant gene by phenosense assay; type: functional, organism-based; settings: Human immunodeficiency virus 1, isolate 194; how it was run: as §1
# [27] = test system: Human immunodeficiency virus 1; test: Antiviral activity against HIV1 isolate 070 harboring reverse transcriptase 65R/S68G mutant gene by phenosense assay relative to wild type; type: functional; how it was run: as §1
# [28] = test system: Human immunodeficiency virus 1; test: Antiviral activity against HIV1 isolate 188 harboring reverse transcriptase T215Y/M184V mutant gene by phenosense assay; type: functional, organism-based; settings: Human immunodeficiency virus 1, isolate 188; how it was run: as §1
# [29] = test system: Human immunodeficiency virus 1; test: Antiviral activity against HIV1 isolate 063 harboring reverse transcriptase M41L/D67N/K70R/M184V/L210W/T215Y/K219E mutant gene by phenosense assay; type: functional, organism-based; settings: Human immunodeficiency virus 1, isolate 063; how it was run: as §1
# [30] = test system: Human immunodeficiency virus 1; test: Antiviral activity against HIV1 isolate 203 harboring reverse transcriptase M41L/L210W/T215Y/M184V mutant gene by phenosense assay relative to wild type; type: functional; how it was run: as §2
# [31] = test system: Human immunodeficiency virus 1; test: Antiviral activity against HIV1 isolate 160 harboring reverse transcriptase S68G/V75(I/T)/F77L/Y115F/F116Y /Q151M mutant gene by phenosense assay relative to wild type; type: functional; how it was run: as §1
# [32] = test system: Human immunodeficiency virus 1; test: Antiviral activity against HIV1 isolate 061 harboring reverse transcriptase M41L/D67N/K70R/M184V/L210W/T215Y/K219E mutant gene by phenosense assay relative to wild type; type: functional; how it was run: as §1
# [33] = test system: Human immunodeficiency virus 1; test: Antiviral activity against HIV1 isolate 200 harboring reverse transcriptase M41L/L210W/T215Y mutant gene by phenosense assay; type: functional, organism-based; settings: Human immunodeficiency virus 1, isolate 200; how it was run: as §1
# [34] = test system: Human immunodeficiency virus 1; test: Antiviral activity against HIV1 isolate 069 harboring reverse transcriptase D67E/T69SSG/V75M/M184V/L210W/T215Y mutant gene by phenosense assay relative to wild type; type: functional; how it was run: as §1
SMILES,fold change (FC) [1],EC50 [2] [µM],EC50 [3] [µM],EC50 [4] [µM],fold change (FC) [5],EC50 [6] [µM],EC50 [7] [µM],EC50 [8] [µM],fold change (FC) [9],EC50 [10] [µM],fold change (FC) [11],EC50 [12] [µM],fold change (FC) [13],fold change (FC) [14],fold change (FC) [15],fold change (FC) [16],EC50 [17] [µM],EC50 [18] [µM],EC50 [19] [µM],EC50 [20] [µM],also measured
CCCCCCCCCCCCCCCCOCCCOP(=O)(O)CO[C@H](C)Cn1cnc2c(N)ncnc21 [TENOFOVIR EXALIDEX],0.8,0.0019,0.0012,0.0056,0.66,0.0015,0.0017,0.0025,0.78,0.0028,1.6,0.0039,0.36,0.62,3,2.8,0.0013,0.0015,0.0085,0.0066,EC50 [21]: 0.0096 µM; fold change (FC) [22]: 1.6; EC50 [23]: 0.0019 µM; EC50 [24]: 0.0047 µM; EC50 [25]: 0.011 µM; EC50 [26]: 0.0029 µM; fold change (FC) [27]: 1.9; EC50 [28]: 0.0017 µM; EC50 [29]: 0.0052 µM; fold change (FC) [30]: 1; fold change (FC) [31]: 2; fold change (FC) [32]: 2.1; EC50 [33]: 0.006 µM; fold change (FC) [34]: 6.1
O=c1[nH]cnc2c1ncn2[C@H]1CC[C@@H](CO)O1 [DIDANOSINE],1.5,8.2,6.8,6.6,1.6,7.3,5.5,8.6,1.3,5.5,1.8,6.3,2,1.2,1.2,2.1,9.9,8.1,8.8,5.9,EC50 [21]: 8.9 µM; fold change (FC) [22]: 11; EC50 [23]: 8.7 µM; EC50 [24]: 11 µM; EC50 [25]: 24 µM; EC50 [26]: 10 µM; fold change (FC) [27]: 1.7; EC50 [28]: 7.9 µM; EC50 [29]: 11 µM; fold change (FC) [30]: 1.5; fold change (FC) [31]: 12; fold change (FC) [32]: 2.1; EC50 [33]: 7.5 µM; fold change (FC) [34]: 4.4
Nc1nc(=O)n([C@@H]2CS[C@H](CO)O2)cc1F [EMTRICITABINE],1.5,> 100,> 100,3.3,1.9,> 100,0.89,> 100,>88,2.6,>88,3.1,>88,>88,2.9,>88,> 100,1.7,5.7,2.2,EC50 [21]: 11 µM; fold change (FC) [22]: >88; EC50 [23]: > 100 µM; EC50 [24]: 13 µM; EC50 [25]: > 100 µM; EC50 [26]: > 100 µM; fold change (FC) [27]: 17; EC50 [28]: > 100 µM; EC50 [29]: > 100 µM; fold change (FC) [30]: >88; fold change (FC) [31]: 30; fold change (FC) [32]: >63; EC50 [33]: 4.2 µM; fold change (FC) [34]: >88
Nc1ccn([C@@H]2CS[C@H](CO)O2)c(=O)n1 [LAMIVUDINE],1.6,> 300,> 300,8.1,1.9,> 300,3.2,> 300,>80,7.3,>80,7.6,>80,>80,2.1,>80,> 300,6.1,14,5.9,EC50 [21]: 22 µM; fold change (FC) [22]: >80; EC50 [23]: > 300 µM; EC50 [24]: 43 µM; EC50 [25]: > 300 µM; EC50 [26]: > 300 µM; fold change (FC) [27]: 19; EC50 [28]: > 300 µM; EC50 [29]: > 300 µM; fold change (FC) [30]: >80; fold change (FC) [31]: 24; fold change (FC) [32]: >71; EC50 [33]: 10.3 µM; fold change (FC) [34]: >80
